Assay results: ChEMBL document CHEMBL1137515, “Alpha-diaminobutyric acid-linked hairpin polyamides” (Bioorg Med Chem, 2007)
Values belong to the compound of their own block, whether it stands above or below them.

How the values were obtained:
[1] = Binding affinity to pMFST5 forward hairpin binding M site
Method in brief: (§1)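 Quantitative DNase I footprinting on the 301 bp 5′ end-labeled PCR product of plasmid pMFST5, using 1 pM to 100 nM polyamide across 11 lanes. DNA was incubated with polyamide or water for 12–16 h at room temperature before DNase I digestion. Equilibrium association constants (M−1) from binding isotherms are the mean of three experiments.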

[2] = Binding affinity to pMFST5 overlapped extended O site; method in brief: as §1
[3] = Binding affinity to pMFST5 slipped extended S site; method in brief: as §1
[4] = Binding affinity to pMFST2 TAGGTGT match site
Method in brief: (§2)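 DNase I footprinting titrations on the 5′ end-labeled PCR product of the relevant plasmid (pMFST or pMFST2). DNA was equilibrated with polyamide or water (control) for 12–16 h at room temperature before DNase I cleavage. Binding isotherms gave equilibrium association constants (M−1), reported as the mean of three titrations.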

[5] = Binding affinity to pMFST2 TAGGTCT mismatch site A; method in brief: as §2
[6] = Binding affinity to pMFST2 TAGCTGT mismatch site B; method in brief: as §2
[7] = Binding affinity to pMFST TAGTGGT match site; method in brief: as §2
[8] = Binding affinity to pMFST ATATGGT mismatch site A; method in brief: as §2
[9] = Binding affinity to pMFST TAGTCGT mismatch site B; method in brief: as §2
[10] = Binding affinity to pMFST ATGGTCA match site; method in brief: as §2
[11] = Binding affinity to pMFST AACGACT mismatch site A; method in brief: as §2
[12] = Binding affinity to pMFST TAGCACA mismatch site B; method in brief: as §2

Structure (SMILES): CN(C)CCCNC(=O)CCNC(=O)c1cc(NC(=O)c2cc(NC(=O)c3cc(NC(=O)c4nc(NC(=O)CNC(=O)c5cc(NC(=O)c6cc(NC(=O)c7nc(NC(=O)c8nccn8C)cn7C)cn6C)cn5C)cn4C)cn3C)cn2C)cn1C
Ka [1]: 7 10^8/M
Ka [2]: 5.9 10^8/M
Ka [3]: 1.3 10^9/M

Structure (SMILES): CN(C)CCCNC(=O)CCNC(=O)c1cc(NC(=O)c2cc(NC(=O)c3cc(NC(=O)c4cc(NC(=O)[C@H](N)CCNC(=O)c5nc(NC(=O)c6cc(NC(=O)c7nc(NC(=O)c8nccn8C)cn7C)cn6C)cn5C)cn4C)cn3C)cn2C)cn1C
Ka [4]: 4.4 10^10/M
Ka [5]: 1.1 10^10/M
Ka [6]: 1.1 10^9/M

Structure (SMILES): CN(C)CCCNC(=O)CCNC(=O)c1cc(NC(=O)c2cc(NC(=O)c3cc(NC(=O)c4cc(NC(=O)[C@H](N)CCNC(=O)c5nc(NC(=O)c6nc(NC(=O)CCNC(=O)c7nccn7C)cn6C)cn5C)cn4C)cn3C)cn2C)cn1C
Ka [7]: 4.3 10^10/M
Ka [8]: 9.9 10^8/M
Ka [9]: 6.2 10^9/M

Structure (SMILES): CN(C)CCCNC(=O)CCNC(=O)c1cc(NC(=O)c2cc(NC(=O)c3cc(NC(=O)c4cc(NC(=O)[C@@H](CCN)NC(=O)c5nc(NC(=O)c6nc(NC(=O)CCNC(=O)c7nccn7C)cn6C)cn5C)cn4C)cn3C)cn2C)cn1C
Ka [7]: 8 10^8/M
Ka [9]: 6.2 10^7/M

Second part, the compound after the results:

Ka [10]: 4.4 10^9/M
Ka [11]: 1.5 10^8/M
Ka [1]: 9.8 10^9/M
Ka [2]: 4.7 10^9/M
Structure (SMILES): CN(C)CCCNC(=O)CCNC(=O)c1cc(NC(=O)c2cc(NC(=O)c3cc(NC(=O)c4nc(NC(=O)[C@@H](CCN)NC(=O)c5cc(NC(=O)c6cc(NC(=O)c7nc(NC(=O)c8nccn8C)cn7C)cn6C)cn5C)cn4C)cn3C)cn2C)cn1C

Ka [10]: 4.9 10^10/M
Ka ([11]; in the assay text read “mismatch site C” for “mismatch site A”): 1.8 10^10/M
Ka [12]: 3.9 10^8/M
Structure (SMILES): CN(C)CCCNC(=O)CCNC(=O)c1cc(NC(=O)c2cc(NC(=O)c3cc(NC(=O)c4nc(NC(=O)[C@H](N)CCNC(=O)c5cc(NC(=O)c6cc(NC(=O)c7nc(NC(=O)c8nccn8C)cn7C)cn6C)cn5C)cn4C)cn3C)cn2C)cn1C

Ka [4]: 3 10^8/M
Ka [5]: 8.5 10^7/M
Structure (SMILES): CN(C)CCCNC(=O)CCNC(=O)c1cc(NC(=O)c2cc(NC(=O)c3cc(NC(=O)c4cc(NC(=O)[C@@H](CCN)NC(=O)c5nc(NC(=O)c6cc(NC(=O)c7nc(NC(=O)c8nccn8C)cn7C)cn6C)cn5C)cn4C)cn3C)cn2C)cn1C
